Consider seven compounds from ChEMBL document CHEMBL3632548, “Oxidized Metabolites of 20-Hydroxyecdysone and Their Activity on Skeletal Muscle Cells: Preparation of a Pair of Desmotropes with Opposite Bioactivities” (J Nat Prod, 2015).

Data set [1] is described as follows: Drug level in aqueous solution treated with (2S,3R,5R,10S,13R,17S)-2,3,7-trihydroxy-10,13-dimethyl-17-((2R,3R)-2,3,6-trihydroxy-6-methylheptan-2-yl)-2,3,4,5,12,13,16,17-octahydro-1H-cyclopenta[a]phenanthren-6(10H)-one at 80 degC after 4 days. The data set is classed as physicochemical. The conditions noted are these: buffer, 96 h.
Data set [2] is described as follows: Chemical stability of the compound in acidic media at pH 3 at room temperature. The data set is classed as physicochemical. The conditions noted are these: buffer.
Data set [3] is described as follows: Chemical stability of the compound in neutral media at room temperature. It counts as physicochemical.
The nature of data set [4]: Drug level in aqueous solution treated with (2S,3R,10R,13R,14S,17S)-2,3,6,14-tetrahydroxy-10,13-dimethyl-17-((2R,3R)-2,3,6-trihydroxy-6-methylheptan-2-yl)-3,4,10,11,12,13,14,15,16,17-decahydro-1H-cyclopenta[a]phenanthren-7(2H)-one at pH 3. The data set is classed as physicochemical. The conditions noted are these: buffer.
Data set [5] concerns the target RAC-alpha serine/threonine-protein kinase (Mus musculus) (UniProt P31750). The data set is described as follows: Induction of Akt phosphorylation in mouse C2C12 cells at 30 ug/ml pretreated with compound for 24 hrs followed by fresh medium with compound addition measured after 2 hrs by Western blot analysis. The data set is classed as cell-based. The method, boiled down:
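Differentiated C2C12 myotubes (8 days in horse serum medium) are exposed to 30 μg/mL compound in 10% FBS high-glucose DMEM for 24 h, without overnight serum starvation. Fresh medium with the same compound concentration is added for a further 2 h. Cells are lysed in SDS sample buffer, resolved on 10% SDS-PAGE, transferred to PVDF and probed for phospho- and total Akt.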
(In general: In western blotting, separated proteins are transferred to a membrane and probed.)

The nature of data set [6]: Chemical stability of the compound at 80 degC. The data set is classed as physicochemical.
Data set [7] in a line: Chemical stability of the compound in basic media at pH 8 at room temperature. It counts as physicochemical. The following applies: buffer.
Data set [8] can be described thus: Drug level in aqueous solution treated with 20-hydroxyecdysone at 120 mg at pH 6 to 6.5 measured at 6 to 7 hrs hrs by HPLC-DAD analysis. It counts as physicochemical. The following applies: in vivo. The method, boiled down:
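20E was reacted with NaOH at room temperature, and the mixture was set to pH 6−6.5 with acetic acid before evaporation under nitrogen. Products were quantified by C18 HPLC with an aqueous acetonitrile gradient, using AUC at λmax against calibration dilutions of isolated compounds. Amounts are expressed relative to initial 20E.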

Data set [9] concerns C2C12. The data set is described as follows: Effect on glucose consumption in mouse C2C12 cells at 30 ug/ml after 24 hrs. It counts as functional, cell-based. The method, boiled down: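 C2C12 myoblasts are grown in high-glucose DMEM with 10% FBS at 37 °C, 5% CO2. At confluence they are switched to DMEM with 10% horse serum for 8 days to form myotubes. Myotubes are then given 10% FBS high-glucose DMEM with or without 30 μg/mL compound for 24 h. Glucose remaining in the medium is measured to calculate glucose consumption.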

Data set [10] in a line: Drug level in aqueous solution treated with 20-hydroxyecdysone at 120 mg incubated for 2 days measured at 0.5 to 48 hrs by HPLC-DAD analysis in presence of NaOH. The data set is classed as physicochemical. The following applies: in vivo. The method, boiled down:
(§1)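 20E (120 mg) is stirred at room temperature (22−25 °C) in 70% aqueous MeOH with 2% NaOH, and aliquots are taken over time. Analysis is by analytical HPLC on a C18 column with an aqueous acetonitrile gradient and 9.6% acetic acid, 1 mL/min. Compounds are quantified from peak AUC at each λmax against calibration dilutions and expressed relative to initial 20E. Three independent experiments; one-phase decay regression.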

A short description of data set [11]: Drug level in aqueous solution treated with (2S,3R,5R,9R,10R,13R,14S,17S)-2,3,14-trihydroxy-10,13-dimethyl-17-((2R,3R)-2,3,6-trihydroxy-6-methylheptan-2-yl)-2,3,4,5,9,11,12,13,14,15,16,17-dodecahydro-1H-cyclopenta[a]phenanthren-6(10H)-one at 120 mg incubated for 2 days measured at 0.5 to 48 hrs by HPLC-DAD analysis in presence of NaOH. It counts as physicochemical. The following applies: in vivo. The method, boiled down: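 120 mg 20E stirred with 100 mg NaOH at room temperature (22−25 °C) and sampled over time. Samples were analysed by HPLC on a C18 column using an aqueous acetonitrile gradient with acetic acid at 1 mL/min. Peak AUC was read at each compound's λmax and calibrated against dilutions of isolated compounds. Amounts are relative to initial 20E; three independent experiments.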

A short description of data set [12]: Drug level in aqueous solution treated with (2S,3R,10R,13R,14S,17S)-2,3,6,14-tetrahydroxy-10,13-dimethyl-17-((2R,3R)-2,3,6-trihydroxy-6-methylheptan-2-yl)-3,4,10,11,12,13,14,15,16,17-decahydro-1H-cyclopenta[a]phenanthren-7(2H)-one at pH 8. The data set is classed as physicochemical. The conditions noted are these: buffer.
Data set [13] in a line: Half life of the compound by HPLC analysis in presence of NaOH. The data set is classed as physicochemical. Summed up:
as §1

The source made the active and inactive calls.

RAC-alpha serine/threonine-protein kinase (Mus musculus), sequence (P31750 whole entry): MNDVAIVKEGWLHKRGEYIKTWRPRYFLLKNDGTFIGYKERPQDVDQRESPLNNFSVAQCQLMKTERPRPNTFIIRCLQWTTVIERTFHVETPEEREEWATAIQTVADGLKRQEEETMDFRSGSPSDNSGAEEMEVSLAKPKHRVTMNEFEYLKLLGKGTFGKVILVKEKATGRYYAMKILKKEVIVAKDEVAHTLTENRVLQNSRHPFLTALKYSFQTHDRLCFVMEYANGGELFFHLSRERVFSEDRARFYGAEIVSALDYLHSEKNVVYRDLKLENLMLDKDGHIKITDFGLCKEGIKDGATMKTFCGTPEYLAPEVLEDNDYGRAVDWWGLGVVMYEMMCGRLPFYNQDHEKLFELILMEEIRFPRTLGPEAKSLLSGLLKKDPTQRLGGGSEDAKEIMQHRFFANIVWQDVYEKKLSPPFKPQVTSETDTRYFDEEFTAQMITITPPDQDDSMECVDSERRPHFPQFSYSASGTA

With `CC(C)(O)CC[C@@H](O)[C@](C)(O)[C@H]1CC=C2C3=C(CC[C@@]21C)[C@@]1(C)C[C@H](O)[C@H](O)CC1=C(O)C3=O`, the Drug metabolism entry in data set [1], in data set [4] and in data set [8] was “metabolite_detected” in each case. The Stability entry in data set [2], in [3], in data set [6] and in [7] was “Stable” each time. Further, the result in [5] was Active. Moreover, the outcome in data set [9] was inactive.

`CC(C)(O)CC[C@@H](O)[C@](C)(O)[C@H]1CC[C@@]2(O)C3=C(CC[C@]12C)[C@@]1(C)C[C@H](O)[C@H](O)CC1=C(O)C3=O`: the Drug metabolism entry in data set [10] is reported as “metabolite_detected”. The outcome in data set [9] was inactive.

Consider `CC(C)(O)CC[C@@H](O)[C@](C)(O)[C@H]1CC[C@@]2(O)C3=CC(=O)[C@@H]4C[C@@H](O)[C@@H](O)C[C@]4(C)[C@@]3(O)CC[C@]12C`, for which, in data set [11], the Drug metabolism entry is “metabolite_detected”. Further, in data set [9], the outcome was inactive.

Consider `CC(C)(O)CC[C@@H](O)[C@](C)(O)[C@H]1CC=C2C3=C(O)C(=O)[C@@H]4C[C@@H](O)[C@@H](O)C[C@]4(C)C3=CC[C@@]21C`, for which the Stability entry in data set [2], in data set [3] and in data set [7] was “Stable” each time. The Drug metabolism result in data set [12] and in [10] was “metabolite_detected” in each case. Further, the result in data set [5] and in data set [9] was inactive.

A word on the half-life: it is the time needed for the level to fall by half in the phase considered. For the compound `CC(C)(O)CC[C@@H](O)[C@](C)(O)[C@H]1CC[C@@]2(O)C3=CC(=O)[C@@H]4C[C@@H](O)[C@@H](O)C[C@]4(C)[C@H]3CC[C@]12C` [20-HYDROXYECDYSONE], the outcome in [5] and in data set [9] was inactive. Moreover, the half-life in [13] was 1.39 h.

On to `CC(C)(O)CC[C@@H](O)[C@](C)(O)[C@H]1CC[C@@]2(O)C3=CC(=O)[C@H]4C[C@@H](O)[C@@H](O)C[C@]4(C)[C@@]3(O)CC[C@]12C`, for which the result in [5] was Active. The Drug metabolism result in data set [11] is recorded as “metabolite_detected”. Further, the result in data set [9] was inactive.

With `CC(C)(O)CC[C@@H](O)[C@](C)(O)[C@H]1CC[C@@]2(O)C3=CC(=O)[C@@H]4C[C@@H](O)[C@@H](O)C[C@]4(C)C3=CC[C@]12C`, the outcome in data set [9] was inactive.
